Screening results: PubChem, The Scripps Research Institute Molecular Screening Center
Rows were chosen to be rich in hits. Some 4.6% of all compounds tested hit in one or more screens of this group.
OX1R antag-1: antagonists of human orexin 1 receptor | O43613 | 0.43% of 330,000 active | inhibition, % at 5 µM | CHO/OX1R cells, Fluo-8 calcium fluorescence, orexin A;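 active = inhibition above its plate's threshold, mean inhibition of all tested compounds on the plate plus 3 SD, cut at about 37% in these data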;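 note: 0% = orexin A challenge wells and 100% = SB-334867-A antagonist wells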
OX1R antag-2: blocks the human orexin 1 receptor; inhibition, % at 6.6 µM; 1.8% of 330,000 active; OX1R-expressing cells, FRET antagonist read-out; O43613; in the data active = inhibition mostly above about 38%, no sharp cut-off; inactive = mostly below about 40%;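 note: 0% = agonist challenge alone and 100% = reference antagonist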
GPR7 antag: blocks human GPR7 receptor signaling | GPR7-expressing cells, fluorescence antagonist assay | inhibition, % at 4.4 µM | 1.1% of 290,000 active | AID 1861; in the data active = inhibition above about 16%, passing the limit was not always enough;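 note: cells stimulated with the agonist NPW; 0% = agonist with vehicle and 100% = vehicle without agonist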
Target sequence (P48145 whole entry, looked up): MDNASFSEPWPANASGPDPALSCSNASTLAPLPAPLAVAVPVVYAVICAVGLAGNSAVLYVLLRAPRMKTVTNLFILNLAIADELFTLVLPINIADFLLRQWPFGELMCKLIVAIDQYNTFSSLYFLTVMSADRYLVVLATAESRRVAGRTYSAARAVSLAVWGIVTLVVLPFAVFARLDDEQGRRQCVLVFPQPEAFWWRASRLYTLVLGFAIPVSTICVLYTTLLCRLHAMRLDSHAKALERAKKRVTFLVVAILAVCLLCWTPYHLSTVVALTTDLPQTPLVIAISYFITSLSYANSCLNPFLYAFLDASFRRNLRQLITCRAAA
CHO parental Ca: counter-screen: ATP calcium response change in parental CHO cells | parental CHO-K1, ATP-induced calcium, Fluo-8 fluorescence | inhibition, % at 5.6 µM | 0.63% of 330,000 active;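 active = inhibition above that plate's mean sample inhibition plus 3 SD, cut at about 26% in these data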;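 note: 0% = ATP-challenged DMSO wells and 100% = DMSO wells without ATP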
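Material: parental CHO cells / Compound: single nominal dose of 5.6 µM per compound / Signal: Fluo-8 fluorescence / Replicates: singlicate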
TAAR1 ag: human TAAR1 agonism | CHO RD-HGA16 TAAR1, Fluo-8 calcium fluorescence; vehicle wells 0%, saturating PEA agonist 100% | activation, % at 3 µM | 0.99% of 360,000 active | AID 624467;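 active = activation above the mean activation of all test compounds in the run plus 3 SD, cut at about 38% in these data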
Target sequence (Q96RJ0 whole entry, looked up): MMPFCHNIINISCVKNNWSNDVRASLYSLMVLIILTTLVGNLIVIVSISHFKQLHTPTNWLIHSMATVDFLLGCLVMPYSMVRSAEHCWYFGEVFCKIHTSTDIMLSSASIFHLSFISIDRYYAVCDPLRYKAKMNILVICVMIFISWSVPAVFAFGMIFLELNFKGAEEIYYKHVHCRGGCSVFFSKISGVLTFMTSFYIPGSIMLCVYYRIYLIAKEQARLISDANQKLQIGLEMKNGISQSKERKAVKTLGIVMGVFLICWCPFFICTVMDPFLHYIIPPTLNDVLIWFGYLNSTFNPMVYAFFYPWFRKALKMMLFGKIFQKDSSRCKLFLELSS
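System: CHO-derived RD-HGA16 cells with stable Gα16 and human TAAR1 / Times: 17-24 h plating, Fluo-8 75 min 37 °C, 30 min RT / Technique: calcium-sensitive Fluo-8 signal, excitation 470-495, emission 515-575 nm / Measure: % activation relative to PEA EC100 response / Benchmarks: DMSO and PEA EC100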
TAAR1 antagonist: antagonists of human TAAR1 | CHO RD-HGA16 TAAR1, Fluo-8 calcium fluorescence, antagonist | inhibition, % at 3 µM | AID 624466 | Q96RJ0 | 1.5% of 360,000 active;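 active = inhibition above a per-plate cutoff, the mean inhibition of test compounds on that plate plus 3 SD, cut at about 49% in these data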;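 note: 0% = DMSO plus EC80 beta-PEA response and 100% = DMSO alone without agonist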
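Test system: CHO RD-HGA16 cells bearing hTAAR1 | Reagent: β-PEA, EC80 | Compound dosing: 3 µM, single point | Schedule: Dye loading 75 min at 37 °C, then 30 min room temperature | Signal: Calcium fluorescence with Fluo-8 | Evaluation: Percent inhibition of PEA-evoked calcium signal, max/basal emission ratio | Control set: DMSO-only wells and EC80 β-PEA-stimulated wells | Repeats: Singlicate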
OX1R Fluo8 conf: confirmation of human orexin 1 receptor antagonists | shares compounds with OX1R antag-1 | CHO/OX1R cells, orexin A calcium Fluo-8 fluorescence | inhibition, % at 5 µM | 38% of 1,100 active; in the data active = inhibition above about 29%;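 note: 0% = agonist challenge alone and 100% = reference antagonist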
CHO Ca triplic: counter-screen for OX1R antagonists: effect in parental CHO cells; 9.3% of 1,100 active; parental CHO-K1, ATP-induced calcium, Fluo-8 fluorescence; shares compounds with OX1R antag-1; inhibition, % at 5.6 µM; AID 492965;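 active = inhibition above a per-plate limit, the mean inhibition of that plate's test compounds plus 3 SD, cut at about 25% in these data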;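 note: 0% = ATP challenge with DMSO and 100% = DMSO without ATP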
OX1R HTRF conf: OX1R (human) antagonism, HTRF confirmed | shares compounds with OX1R antag-2 | OX1R-expressing cells, HTRF antagonist assay | inhibition, % at 6.6 µM | 49% of 1,800 active; in the data active = inhibition above about 55%;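 note: CHO cells expressing OX1R stimulated with orexin A at about EC80; 0% = agonist challenge alone and 100% = reference antagonist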
CHO-K1 HTRF cnt: signal in parental CHO-K1 cells, OX1R antagonist counter-screen; shares compounds with OX1R antag-2; HTRF counterscreen; inhibition, % at 6.6 µM; 48% of 1,800 active; AID 493232; in the data active = inhibition above about 17%;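 note: 0% = agonist challenge with vehicle and 100% = vehicle alone without agonist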
TAAR1 nonsel count: nonselective antagonist in TAAR1 antagonist counter-screen. AID 651780. shares compounds with TAAR1 antagonist. counterscreen cell line, calcium fluorescence, antagonist mode. 77% of 2,400 active. inhibition, % at 3 µM; in the data active = inhibition above about 22%;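 note: CHO-Ga16 host cells stimulated with ATP at an EC80 level; 0% = agonist EC80 plus vehicle and 100% = vehicle without agonist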
TAAR1 antag conf: confirmation of human TAAR1 antagonists. shares compounds with TAAR1 antagonist. inhibition, % at 3 µM. 40% of 2,400 active. TAAR1-expressing cells, fluorescence antagonist read-out; in the data active = inhibition above about 49%;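 note: CHO-Ga16 host cells challenged with agonist PEA near its EC80; 0% = agonist at EC80 plus vehicle and 100% = vehicle with no agonist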
Ga16 nonsel ag: nonselective Ga16 agonism, counter-screen; activation, % at 3 µM; Ga16-expressing cells, calcium fluorescence, agonist counterscreen; shares compounds with TAAR1 antagonist; 18% of 2,400 active; in the data active = activation above about 12%;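 note: 0% = vehicle wells and 100% = saturating stimulus response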
TAAR1 ag count: counter-screen for human TAAR1 antagonists: TAAR1 agonists; shares compounds with TAAR1 antagonist; hTAAR1 cell line, fluorescence activation, agonist mode; activation, % at 3 µM; 2% of 2,400 active; in the data active = activation above about 37%;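 note: CHO cells stably expressing TAAR1 with calcium dye readout; 0% = DMSO vehicle and 100% = full agonist response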
* hit, by the source's call; / = no result shown.

SMILES	OX1R antag-1	OX1R antag-2	GPR7 antag	CHO parental Ca	TAAR1 ag	TAAR1 antagonist	OX1R Fluo8 conf	CHO Ca triplic	OX1R HTRF conf	CHO-K1 HTRF cnt	others
CC(=O)N1CCN(S(=O)(=O)c2cccc(C(=O)OCC(=O)NCc3ccccc3Cl)c2)CC1	/	/	/	/	1.3	-16.4	/	/	/	/
O=C(NC1CCCC1)[C@@H]1CCCN1C(=O)[C@@H](NC(=O)N1CCOCC1)c1ccccc1	/	/	/	/	1.6	-18.5	/	/	/	/
COc1ccc2c(c1)[C@@]1(OCCC=C[C@H]1C)C(=O)N2Cc1ccc(F)cc1	/	/	/	/	1.2	-11.0	/	/	/	/
Cc1csc2ncnc(N3CCN(C(=S)Nc4ccc(C(F)(F)F)cc4)CC3)c12	49.2*	44.7	-9.6	0.2	1.1	-41.5	22.1	44.7*	/	/
CCCSc1nnc(NC(=O)Nc2ccc(F)cc2)s1	29.4	76.7*	10.8	9.4	20.1	15.6	9.7	20.8	47.6	10.5
Cc1ccc(OC(F)F)c(NC(=O)Nc2cccc(C(F)(F)F)c2)c1	36.0	45.7*	-7.9	0.7	/	/	-14.2	14.6	22.6	0.6
CC(C)(C)N(NC(=O)Nc1ccc(Cl)c(Cl)c1)C(=O)c1ccccc1	72.6*	20.2	0.9	29.3	20.8	14.6	7.6	9.7	/	/
COc1ccc(OC)c(NC(=O)CC2SC(=Nc3ccccc3)N(CCc3ccccn3)C2=O)c1 (centres undefined)	-25.4	22.0	-2.9	-11.3	4.5	11.4	/	/	/	/
Fc1ccc2nc(Nc3nc4c(F)cccc4s3)sc2c1	68.0*	40.6	2.1	-12.8	2.8	-8.3	51.5*	-0.5	/	/
O=C(Nc1nccs1)c1ccc(-c2ccc(F)cc2)o1	-16.9	48.2	-8.7	-16.2	-1.2	-2.3	/	/	/	/
Cc1cc(C(C)(C)C)oc1C(=O)N(CC(=O)NC1CCCC1)Cc1ccccc1	7.5	13.7	7.1	-12.0	26.1	32.5	/	/	/	/
O=C(Nc1ccc([N+](=O)[O-])cc1)Nc1ccc2c(c1)OCCO2	27.5	41.7	16.2	17.6	21.3	13.3	23.0	18.6	/	/
CC(C)(O)c1cc2ccc(C#Cc3ccsc3)cc2c(=O)o1	59.7*	70.8*	/	-17.9	2.9	7.2	36.4*	-9.7	82.5*	-4.1
CCOC(=O)C1=C(COC(=O)/C=C/c2cccc(OC)c2)NC(=O)NC1C (centres undefined)	24.7	72.7*	6.5	-16.7	17.1	66.9*	31.1*	-4.8	48.9	-0.5	TAAR1 nonsel count=22.5*;TAAR1 antag conf=52.8*;Ga16 nonsel ag=9.2;TAAR1 ag count=14.2
Cc1nn(C)c(C(=O)Nc2ccc(Cl)c([N+](=O)[O-])c2)c1Cl	36.2	5.4	-4.9	2.6	3.5	6.2	2.1	0.2	/	/
COc1ccc(OC)c(S(=O)(=O)NCC(c2ccco2)N2CCc3ccccc32)c1 (centres undefined)	73.7*	89.9*	/	-8.7	4.3	2.2	78.9*	-7.7	88.6*	4.2
N#CCc1ccc(NC(=O)Nc2cccc(Cl)c2)cc1	36.2	40.0	3.2	13.0	27.9	15.0	17.6	33.9*	/	/
COc1cccc(OC)c1C(=O)Nc1ccc2c3c(cccc13)CC2	-26.8	28.8	-2.3	-18.5	5.3	-30.7	/	/	/	/
CCOC(=O)CSc1nnc(-c2ccc(NS(=O)(=O)c3ccc(C)cc3)cc2)o1	29.9	17.4	-6.7	14.2	18.3	21.3	36.1*	26.5*	/	/
Cc1cccc(N=Nc2c(N)n[nH]c2-c2ccc(Cl)cc2)c1	26.7	7.0	-14.9	20.7	33.2	-16.0	-4.7	-7.0	/	/
Cc1ccc(NC(=O)CN2CCCC2c2cccs2)cc1S(=O)(=O)N1CCCCC1 (centres undefined)	43.3*	29.5*	/	-5.5	16.7	16.1	12.1	1.0	47.6	0.7
O=C(Nc1ccc(S(=O)(=O)NCc2ccco2)cc1)c1ccc2ccccc2n1	30.4	45.0*	0.6	19.8	9.5	69.7*	36.7*	7.1	65.7*	10.2	TAAR1 nonsel count=38.2*;TAAR1 antag conf=57.6*;Ga16 nonsel ag=6.4;TAAR1 ag count=5.4
O=C1C=C(C2OC(CO)C(O)C2O)C(=O)N1 (centres undefined)	/	/	/	/	1.6	-1.6	/	/	/	/
CC1(c2ccc(OC(F)F)cc2)NC(=O)N(CC(=O)Nc2ccc(N3CCCCC3)cc2)C1=O (centres undefined)	17.9	-1.1	/	14.2	49.5*	44.4	62.4*	31.7*	/	/
COc1ccccc1N1CCN(c2cc(C)nc3nc(C)nn23)CC1	35.7	5.9	-3.6	-9.9	0.8	-15.7	-3.1	-4.1	/	/
SMILES	OX1R antag-1	OX1R antag-2	GPR7 antag	CHO parental Ca	TAAR1 ag	TAAR1 antagonist	OX1R Fluo8 conf	CHO Ca triplic	OX1R HTRF conf	CHO-K1 HTRF cnt	others
CCCCCCCCNc1ncnc2ccccc12	89.9*	35.9	8.4	-2.8	/	/	15.7	84.7*	/	/
COc1ccc(N(C(=O)c2snc(C(N)=O)c2N)C(C(=O)NC2CCCC2)c2ccc3ncccc3c2)cc1 (centres undefined)	-3.7	18.8	-18.4	-14.5	6.7	47.6	/	/	/	/
CCCc1ccc(C(=O)NC(=O)c2ccccc2O)cc1	26.9	22.7	2.6	10.4	28.2	-6.6	8.8	73.4*	/	/
COc1ccccc1NS(=O)(=O)c1ccc2oc(SC(C)C(=O)N3CCNC3=O)nc2c1 (centres undefined)	35.6	32.5*	/	-9.8	23.0	74.4*	31.3*	-0.6	61.6*	-10.4	TAAR1 nonsel count=40.3*;TAAR1 antag conf=51.5*;Ga16 nonsel ag=15.7*;TAAR1 ag count=15.7
CCCCOc1ccc(Cl)cc1CSc1nnc(CC)n1N	-15.5	14.9	14.8	-17.8	8.6	9.8	/	/	/	/
COc1cccc(NS(=O)(=O)c2ccc3c(c2)CCN3C(C)=O)c1	-7.6	2.0	-1.3	4.8	3.9	6.6	/	/	/	/
OCC1(Cc2cccc(Cl)c2)CCCN(Cc2ccc3cc(F)ccc3n2)C1 (centres undefined)	31.8	54.7	2.7	-30.2	0.6	-10.9	33.1*	-9.9	/	/
O=C(CSc1nc2[nH]ncc2c(=O)[nH]1)NCc1ccccc1	-8.1	6.7	-3.4	-5.7	-1.0	-3.6	/	/	/	/
